Test results taken from PubChem BioAssay.
Calls of active or inactive are those of the source.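 Rule for the calls, unless noted: active = GFP response above 150% of the DMSO level; inconclusive = fewer than 70 events counted for a yeast strain; inactive = the rest.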

Tests used:
[1] = hit retest on RPL19A-GFP reporter strain – cell-based, S. cerevisiae, flow cytometry, cherry picks, mother/daughter gates, confirmation (AID 2270;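 active = GFP response below 50% of the DMSO control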); conditions: 3 h, at 10 µM, stronger effect = lower value, 100 = same GFP as DMSO wells
[2] = yeast TOR pathway reporter LAP4-GFP change – cell-based, cherry picks, flow cytometry, mother/daughter gates, confirmation (AID 2271;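 active = GFP response above 150% of the DMSO control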;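 note: ratio of sample to DMSO plate mean so 100% equals DMSO level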); conditions: S. cerevisiae LAP4-GFP strain, 3 h, at 10 µM, stronger effect = higher value, 100 means same as DMSO control
Method in brief: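 System: GFP-fusion yeast strain; Incubation: compound exposure 3 h at 30 °C, end-over-end rotation; Measured by: GFP by flow cytometry; Read-out: median GFP fluorescence as percent of plate-mean DMSO wells; Medium: synthetic complete (SC) yeast growth medium; Compound: single test-compound dose, 10 µM final; Benchmarks: DMSO-only negative wells, rapamycin 400 ng/mL positive wells.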

[3] = TOR pathway reporter MEP2-GFP, retest of hits – S. cerevisiae, flow cytometry GFP, cherry picks, confirmation (AID 2272;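 active = GFP response above 150% of the DMSO control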;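 note: ratio of well signal to plate DMSO mean so 100% equals DMSO level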); conditions: S. cerevisiae MEP2-GFP strain, 3 h, at 10 µM, stronger effect = higher value
[4] = yeast AGP1-GFP fluorescence change, single-dose – cell-based, flow cytometry, S. cerevisiae, cherry picks, confirmation (AID 2273);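 note: median GFP channel fluorescence over the whole cell population gate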; conditions: S. cerevisiae AGP1-GFP strain, 3 h, at 10 µM
[5] = TOR pathway CIT2 reporter hit retest – S. cerevisiae, GFP fusion, cherry picks, mother/daughter gates, confirmation (AID 2274); conditions: S. cerevisiae CIT2-GFP strain, flow cytometry, 3 h, at 10 µM, stronger effect = higher value
[6] = measured here: daughter cell gate
[7] = measured here: mother cell gate
[8] = measured here: daughter cell gate response
[9] = measured here: mother cell gate response

Compound | GFP response vs DMSO [1] | GFP response vs DMSO [1, 6] [%] | GFP response vs DMSO [1, 7] [%] | GFP response relative to DMSO [2] | GFP response relative to DMSO [2, 8] [%] | GFP response relative to DMSO [2, 9] [%] | GFP response vs DMSO [3] | GFP response, % of DMSO [4] | GFP response, % of DMSO [5] | GFP response, % of DMSO [5, 6] [%] | GFP response, % of DMSO [5, 7] [%]
COc1cccc(/C=C2\C(=O)N(c3cccc(C)c3)C(=O)c3ccccc32)c1 | 96% (inactive) | 92 | 92.8 | 168% (active) | 145 | 180 | 98.8% (inactive) | 104% (inactive) | 79.7% (inactive) | 84.1 | 71.8
CC(=O)Nc1ccc(NC(=O)c2nc(S(=O)(=O)Cc3cccc(C)c3)ncc2Cl)cc1 | 102% (inactive) | 99.5 | 103 | 93.8% (inactive) | 97.2 | 95.2 | 100% (inactive) | 97.4% (inactive) | 104% (inactive) | 103 | 105
Cc1cc(C)c(S(=O)(=O)ON2C(=O)c3ccccc3C2=O)cc1C | 88.4% (inactive) | 90.8 | 76.7 | 255% (active) | 209 | 252 | 114% (inactive) | 97.5% (inactive) | 102% (inactive) | 98.3 | 71.1
Cc1c(C(=O)Nc2ccccc2)cnn1-c1ccccc1 | 98.2% (inactive) | 97.4 | 99.2 | 103% (inactive) | 101 | 105 | 105% (inactive) | 96.8% (inactive) | 104% (inactive) | 97.2 | 103
CCCc1nnc(NC(=O)c2nc(S(=O)(=O)Cc3ccc(C)cc3)ncc2Cl)s1 | 98.9% (inactive) | 97.6 | 94 | 106% (inactive) | 102 | 104 | 103% (inactive) | 103% (inactive) | 112% (inactive) | 106 | 108
NC(N)=N/N=C/c1ccc(OCc2ccc(Cl)cc2Cl)cc1 | 88.9% (inactive) | 82.8 | 87.2 | 115% (inactive) | 106 | 121 | 105% (inactive) | 99.1% (inactive) | 85.5% (inactive) | 80.7 | 84.3
O=S(=O)(c1ccc(C2CCCCC2)cc1)N1CCOCC1 | 92.4% (inactive) | 92.7 | 90.1 | 102% (inactive) | 97.5 | 105 | 105% (inactive) | 102% (inactive) | 100% (inactive) | 93.8 | 101
CCOC(=O)Cc1csc(NC(=O)c2sc3nc4ccc(CC)cc4cc3c2N)n1 | 98.9% (inactive) | 99.5 | 99.4 | 95.3% (inactive) | 94.4 | 97.4 | 108% (inactive) | 107% (inactive) | 98.6% (inactive) | 99.3 | 99.3
Cc1ccc2c(c1)c(/C=C/c1cc[n+](C)cc1)c(C)n2C | 107% (inactive) | 109 | 108 | 178% (active) | 194 | 173 | 226% (active) | 114% (inactive) | 184% (active) | 191 | 177
O=S(=O)(/N=C(/Sc1ccccc1)c1ccccc1)c1ccccc1 | 92% (inactive) | 92.5 | 89.8 | 179% (active) | 152 | 180 | 106% (inactive) | 101% (inactive) | 84.7% (inactive) | 88.7 | 79.2
O=C1c2cccc3cccc(c23)C(=O)N1c1nccs1 | 103% (inactive) | 102 | 104 | 116% (inactive) | 117 | 112 | 133% (inactive) | 106% (inactive) | 130% (inactive) | 132 | 131
O=C(NC(=S)NNC(=O)c1cnccn1)c1ccc(F)cc1 | 110% (inactive) | 91.7 | 105 | 259% (active) | 234 | 254 | 104% (inactive) | 92.4% (inactive) | 99.1% (inactive) | 96.5 | 92.3
Cc1ccccc1NC(=O)CC1SC(=O)N(c2ccccc2)C1=O (stereo not drawn) | 94.9% (inactive) | 97.3 | 91 | 131% (inactive) | 127 | 133 | 112% (inactive) | 104% (inactive) | 104% (inactive) | 108 | 94.9
O=C(Nc1cc(Sc2ccccn2)cc([N+](=O)[O-])c1)c1cccc(Cl)c1 | 96.9% (inactive) | 95.3 | 96.3 | 102% (inactive) | 104 | 104 | 106% (inactive) | 103% (inactive) | 88.9% (inactive) | 86.9 | 89.3
O=C(Cn1c(=O)oc2cc(S(=O)(=O)N3CCCC3)ccc21)Nc1ccccc1Br | 93.7% (inactive) | 92.6 | 94.3 | 97.9% (inactive) | 97.6 | 96.1 | 102% (inactive) | 99.9% (inactive) | 101% (inactive) | 103 | 102
COc1ccc(-c2ccc(CCC(=O)O)o2)cc1 | 97% (inactive) | 95.1 | 96.1 | 126% (inactive) | 122 | 126 | 102% (inactive) | 86.3% (inactive) | 101% (inactive) | 97.2 | 101
Cc1ccc(S(=O)(=O)N2CCCC2C(=O)Oc2ccccc2)cc1 (stereo not drawn) | 98.8% (inactive) | 99.1 | 99.5 | 99.2% (inactive) | 99.2 | 99.3 | 100% (inactive) | 95.6% (inactive) | 98.3% (inactive) | 97.2 | 97.3

Compound | GFP response vs DMSO [1] | GFP response vs DMSO [1, 6] [%] | GFP response vs DMSO [1, 7] [%] | GFP response relative to DMSO [2] | GFP response relative to DMSO [2, 8] [%] | GFP response relative to DMSO [2, 9] [%] | GFP response vs DMSO [3] | GFP response, % of DMSO [4] | GFP response, % of DMSO [5] | GFP response, % of DMSO [5, 6] [%] | GFP response, % of DMSO [5, 7] [%]
O=C(c1ccc(Cl)cc1)N1CCN(c2cccc3[nH]ccc23)CC1 | 94.6% (inactive) | 94.1 | 93.1 | 108% (inactive) | 107 | 105 | 105% (inactive) | 91.9% (inactive) | 96.9% (inactive) | 99.1 | 95
COc1ccccc1C1CC(c2c(-c3ccccc3)c3cc(Cl)ccc3[nH]c2=O)=NN1S(C)(=O)=O (stereo not drawn) | 97.6% (inactive) | 98.9 | 97.4 | 106% (inactive) | 107 | 105 | 119% (inactive) | 96.4% (inactive) | 113% (inactive) | 112 | 112
CCOC(=O)C1=C(c2ccccc2)NC(=S)NC1c1cc([N+](=O)[O-])ccc1OC (stereo not drawn) | 94% (inactive) | 92.6 | 96.4 | 97.9% (inactive) | 97.6 | 97.2 | 96.2% (inactive) | 95.2% (inactive) | 99.7% (inactive) | 101 | 99.7
COc1ccc(OC(=O)c2cc(S(=O)(=O)N3CCCC3)ccc2Cl)cc1 | 97.6% (inactive) | 96.9 | 97.2 | 97.9% (inactive) | 99.2 | 97.2 | 98.3% (inactive) | 94.3% (inactive) | 101% (inactive) | 103 | 101
O=c1[nH]c(CCl)nc2cc(-c3ccc(Cl)cc3)sc12 | 95.8% (inactive) | 94.4 | 98.5 | 101% (inactive) | 99.1 | 100 | 107% (inactive) | 96.5% (inactive) | 93% (inactive) | 92 | 78.5
CC(=O)c1ccc(N2CCN(S(=O)(=O)c3ccc4c(c3)CC(C)N4C(C)=O)CC2)cc1 (stereo not drawn) | 95.8% (inactive) | 93.9 | 91.9 | 98.9% (inactive) | 97.5 | 98.4 | 103% (inactive) | 98.8% (inactive) | 104% (inactive) | 99.3 | 103
COC(=O)c1ccc(Cn2cc(/C=C\[N+](=O)[O-])c3ccccc32)o1 | 103% (inactive) | 104 | 102 | 122% (inactive) | 115 | 127 | 106% (inactive) | 98.2% (inactive) | 96.4% (inactive) | 100 | 92.1
Cc1cccc(CSc2cccc3cccnc23)c1 | 92.3% (inactive) | 91.3 | 92.1 | 130% (inactive) | 125 | 132 | 97.2% (inactive) | 89.1% (inactive) | 88.9% (inactive) | 90.5 | 85.9
CCCc1[nH]nc2c1C(c1ccc(O)c(OC)c1)C(C#N)=C(N)O2 (stereo not drawn) | 103% (inactive) | 101 | 103 | 92.6% (inactive) | 94.1 | 93.1 | 107% (inactive) | 97.6% (inactive) | 103% (inactive) | 101 | 103
Fc1ccc(/C=N/Nc2nc(-c3cccnc3)nc3ccccc23)cc1 | 94.5% (inactive) | 92.5 | 95 | 107% (inactive) | 105 | 111 | 102% (inactive) | 94.6% (inactive) | 93.9% (inactive) | 96.5 | 91.2
Cc1nnc(NC(=O)c2csc3c2CCC(C)C3)s1 (stereo not drawn) | 91.5% (inactive) | 87.2 | 93.3 | 117% (inactive) | 110 | 124 | 93.5% (inactive) | 93% (inactive) | 78.2% (inactive) | 76.8 | 77.3
Cc1ccc(CS(=O)(=O)c2ncc(Cl)c(C(=O)Nc3nnc(C)s3)n2)cc1 | 99.6% (inactive) | 99.8 | 98.6 | 102% (inactive) | 104 | 104 | 101% (inactive) | 113% (inactive) | 103% (inactive) | 99.3 | 104
COC(=O)c1ccc(/C=C/C(=O)c2ccc(OC)c(OC)c2)cc1 | 101% (inactive) | 101 | 99.6 | 113% (inactive) | 110 | 117 | 104% (inactive) | 102% (inactive) | 104% (inactive) | 106 | 102
N#C/C(C(=O)Nc1ccc(Cl)cc1)=C(/S)Nc1ccccc1 | 98.8% (inactive) | 98.9 | 99.3 | 105% (inactive) | 104 | 104 | 101% (inactive) | 100% (inactive) | 105% (inactive) | 105 | 105
Cc1nc(Sc2ccc(Cl)cc2)c(C#N)c(C)c1[N+](=O)[O-] | 100% (inactive) | 100 | 98.2 | 91.8% (inactive) | 94.4 | 91.3 | 108% (inactive) | 94.3% (inactive) | 104% (inactive) | 105 | 103
O=C1c2cccc3c([N+](=O)[O-])ccc(c23)C(=O)N1O | 131% (inactive) | 136 | 124 | 249% (active) | 250 | 251 | 404% (active) | 132% (inactive) | 256% (active) | 247 | 223
